PubChem BioAssay AID1496 (Sanford-Burnham Center for Chemical Genomics, 2009)
The whole screen tested about 220,000 compounds, of which about 990 (0.45%) were called active. The full list was thinned out, with actives kept by preference. Values without a mark were called inactive.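 How the source made its calls: active means inhibition over about 50% at 20 µM in the single-dose screen (limit read from the data); inactive means the rest.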

Biological target: Runt-related transcription factor 1 (Homo sapiens) + Core-binding factor subunit beta (Homo sapiens) (UniProt Q01196+Q13951)
Test: inhibitors of RUNX1 Runt–CBFb binding, primary screen, biochemical, FRET, Cerulean-Runt, Venus-CBFb, uHTS (AID 1496);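 further: 0% = DMSO wells and 100% = excess unlabeled CBFb competitor control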
Conditions: Cerulean-Runt/Venus-CBFb FRET ratio 530/480, 1 h; at 20 µM; stronger effect = higher value
How it was run: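 Buffer or medium: Tris pH 7.5 buffer with BSA. Assay system: Cerulean-labeled Runt domain protein. Amount: each fluorescent fusion protein 100 nM. Read-out basis: loss of energy transfer signal. Incubation: 1 h compound exposure, room temperature. Probe or stimulus: Venus-CBFb binding partner, 100 nM. Detection: FRET, excitation 422 nm, emission at 530 and 480 nm.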

Chain of Runt-related transcription factor 1 (Homo sapiens) + Core-binding factor subunit beta (Homo sapiens) (Q01196 whole entry, looked up): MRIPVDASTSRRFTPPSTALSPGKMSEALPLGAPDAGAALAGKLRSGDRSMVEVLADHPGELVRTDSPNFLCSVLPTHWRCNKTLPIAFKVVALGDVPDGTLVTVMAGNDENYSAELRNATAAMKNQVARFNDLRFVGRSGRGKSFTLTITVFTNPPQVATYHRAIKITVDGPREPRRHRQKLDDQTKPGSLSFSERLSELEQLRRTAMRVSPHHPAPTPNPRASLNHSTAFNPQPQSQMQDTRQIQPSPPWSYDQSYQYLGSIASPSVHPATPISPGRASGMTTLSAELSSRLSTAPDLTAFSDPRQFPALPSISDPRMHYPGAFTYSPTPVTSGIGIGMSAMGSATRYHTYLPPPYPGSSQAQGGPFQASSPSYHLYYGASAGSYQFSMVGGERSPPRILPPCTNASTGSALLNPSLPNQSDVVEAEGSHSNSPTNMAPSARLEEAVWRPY
Chain of Runt-related transcription factor 1 (Homo sapiens) + Core-binding factor subunit beta (Homo sapiens) (Q13951 whole entry, looked up): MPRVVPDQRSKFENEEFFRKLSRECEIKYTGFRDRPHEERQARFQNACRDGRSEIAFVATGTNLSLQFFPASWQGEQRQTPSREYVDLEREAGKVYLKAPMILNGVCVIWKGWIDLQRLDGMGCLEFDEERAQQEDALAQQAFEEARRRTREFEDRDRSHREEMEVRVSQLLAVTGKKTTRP

Compound | inhibition
CCCNC(=O)c1c(N)n(-c2ccc(S(N)(=O)=O)cc2)c2nc3ccccc3nc12 | 33%
COc1ccc2cc1Oc1ccc(cc1)C[C@H]1c3cc(c(OC)cc3CCN1C)Oc1c(O)c(OC)cc3c1[C@H](C2)N(C)CC3 | 1.7%
N#CC1=C(N)Oc2c(sc3ccccc23)C1c1ccco1 (stereo not given) | 15.7%
CCCN(c1ccc(C)cc1)c1nc(=O)c2cccnc2s1 | 0.8%
O=C(Cn1c(-c2ccccn2)nc2ccccc21)NCCN1CCOCC1 | 0.6%
Cc1cc(C)n(CC(C)NCc2c(C(=O)N3CCOCC3)nc3c(C)cccn23)n1 (stereo not given) | 0.6%
CCCCCCc1cc2cc(-c3nnc(-c4ccccc4)o3)c(=O)oc2cc1O | 84.6% (active)
CC(C)(C)c1ccc(C(=O)NCCn2c(N)c(C#N)c3nc4ccccc4nc32)cc1 | 72.8% (active)
CCCc1cc(=O)[nH]c(SCc2cc(=O)oc3c(C)c(C)ccc23)n1 | -10.5%
Cc1ccc(S(=O)(=O)N(C)C)cc1NC(=O)COC(=O)C1COc2ccccc2O1 (stereo not given) | -0.2%
CCOC(=O)Cc1csc(SCc2cc(=O)oc3cc(O)ccc23)n1 | 77.8% (active)
COc1ccc2oc(=O)c(C(=O)N3CCCC3)cc2c1 | 2%
CCc1c(C)nc2c(-c3ccccc3)c(C)nn2c1Nc1ccc(NC(C)=O)cc1 | -2.4%
O=C(NC(c1ccccc1)c1ccccc1)N1CCN(CCO)CC1 | -1.2%
CSc1nnc(-c2ccncc2)n1CCCN1CCCC1=O | -5.5%
Cc1ccc(-n2cc3ccc([N+](=O)[O-])cc3n2)cc1 | -12.8%
O=C(Nc1cccc2ncccc12)C(Cl)(Cl)Cl | -0.7%
C=CCSc1nnc(NC(=O)c2ccc(NC(C)=O)cc2)s1 | 0%
Cc1cccn2c(=O)c3cc(C#N)c(=O)n(CCCN4CCOCC4)c3nc12 | 92.6% (active)
COC(=O)c1ccc(C(=O)OC)c(NC(=S)N2CCN(c3cc(Cl)ccc3C)CC2)c1 | 9.1%
CSc1nc(-c2ccco2)nn1C(=O)c1ccccc1Cl | -3.7%
COc1ccc(CNC(=O)C(Cc2ccccc2)n2cccc2)cc1 (stereo not given) | 1.1%
CCOC(=O)c1cc2c(=O)n3ccccc3nc2n(CC(C)C)c1=NC(=O)c1c(-c2c(F)cccc2Cl)noc1C | 64.1% (active)
COCc1cc(=O)oc2cc(NS(=O)(=O)c3ccc(C)cc3)ccc12 | 58.8% (active)

Compound | inhibition
Clc1ccc(C[n+]2cc(-c3ccc(Cl)cc3)n3c2CCC3)cc1 | 0.1%
O=C(Nc1nnc(CCN2CCCCC2)s1)c1cccc(Cl)c1 | 2.2%
CCOc1ccc(/C=N/NC(=O)CSc2ccccn2)cc1O | 2.9%
CC(=O)Nc1nc2c(s1)C(=O)NCC(C)(C)C2 | 1%
N=c1oc2ccccc2cc1C(=O)N/N=C/c1ccccc1 | -2.3%
Cc1cc(C(=O)N2CCC(C(=O)O)CC2)c(C(F)(F)F)o1 | 0%
Oc1c(Br)cc(/C=N/NC(=S)NCC2CCCO2)cc1Br (stereo not given) | 0.6%
Nc1nc(NCC2CCCO2)nc(Nc2ccccc2F)c1[N+](=O)[O-] (stereo not given) | -3.8%
NC(=O)COc1ccc2c3c(c(=O)oc2c1)CCCCC3 | 1.7%
COc1ccc(Br)c2c1C(=O)CC2 | -4%
COCCCNC(=S)NCCNc1nc2cc(C)c(C)cc2cc1C#N | 82.7% (active)
S=C(c1ccc(-c2ccccc2)o1)N1CCCCC1 | 21%
CCOC(=O)C1CCN(C(=O)Cn2cc(C#N)c3ccccc32)CC1 | 0.6%
O=C(CCN1c2ccccc2Sc2ccccc21)Nc1ccccc1 | 0.8%
CNC(=S)NNC(=O)c1ccc(N(C)C)cc1 | 1.6%
CC(C)Oc1ccc(/C=C(\NC(=O)/C=C/c2ccco2)C(=O)NCCc2nc3ccccc3[nH]2)cc1 | 89.5% (active)
O=C(NNc1cc(Cl)cc(Cl)c1)c1c(F)cccc1Cl | 0.6%
O=C(Nc1ccc(Cl)cc1)Nc1ccc(C(=O)N2CCOCC2)cc1 | -0.4%
CCCCN1CCNC1=S | 0.1%
Cc1ccc2c(CSc3nncs3)cc(=O)oc2c1 | 3.7%
CCOc1ccc(-c2nc(N)ncc2-c2ccccc2OC)c(O)c1 | -2.9%
CC(=O)NNC(=O)c1csc(Cc2c(Cl)sc3ccc(Cl)cc23)n1 | 1.6%
CCOC(=O)c1ccc(N=C2SC(C(=O)NC)CC(=O)N2CCc2ccccc2)cc1 (stereo not given) | -3%
Cc1ccc2nc(NCCCNC(=O)c3cnccn3)c(C#N)cc2c1 | 21.2%

Compound | inhibition
CCCc1cc(=O)oc2c(C)c(O)c(CN3CCCCC3)cc12 | 84.1% (active)
CCOC(=O)c1ccc(NC(=O)c2nc[nH]c2C(=O)NCc2ccccc2)cc1 | 19.6%
O=C1[C@@H]2C(c3cccnc3)=NO[C@@H]2C(=O)N1c1ccc(Cl)cc1Cl | 9%
COC(=O)C1=CN(C)C=C(C(=O)OC)C1c1ccc(Cl)cc1Cl | 110% (active)
Cc1ccc(-c2cn3cc([N+](=O)[O-])ccc3n2)cc1 | 67.1% (active)
COc1ccc(Cl)cc1CSc1ncn[nH]1 | -0.7%
COc1cc(COCC(O)CN2CCN(Cc3ccc4c(c3)OCO4)CC2)cc(OC)c1OC (stereo not given) | -1%
COc1ccc(S(=O)(=O)Nc2ccc3oc(C)c(C(C)=O)c3c2)cc1 | 0.3%
CC(=O)Nc1cc2ccc(OC(C)=O)cc2oc1=O | 86.5% (active)
Cc1c(CCC(=O)O)c(=O)oc2cc3occ(-c4ccccc4)c3cc12 | -3.4%
COCCCn1c(CCC(=O)O)ccc1-c1ccc(F)cc1 | 3.3%
COC(=O)Cn1c(=NC(=O)c2cc(OC)c(OC)c(OC)c2)sc2cc(OC)ccc21 | -1.4%
NC(=O)C1(C(N)=O)OC1c1ccc(Cl)cc1Cl (stereo not given) | 0.4%
COc1ccc(OC(C)C(=O)NCCc2nc3ccccc3[nH]2)cc1 (stereo not given) | -0.9%
COCc1[nH]nc2c1C(C1C=CCCC1)C(C#N)=C(N)O2 (stereo not given) | -0.2%
COC(=O)Cc1c(C)c2ccc(OCC(=O)NCc3ccc4c(c3)OCO4)cc2oc1=O | -2.3%
COc1cccc(Nc2nc(N)c([N+](=O)[O-])c(NCc3ccco3)n2)c1 | 0.2%
COc1ccc(C2/C=C\CN(CC(C)C)CC(=O)N2Cc2ccc(F)cc2)cc1 (stereo not given) | 0%
CC(C)(C)OC(=O)c1c(N)n(CCCN2CCCC2=O)c2nc3ccccc3nc12 | 68.7% (active)
CC(=O)Oc1ccc2c(C)c(CC(C)O)c(=O)oc2c1 (stereo not given) | 52.3% (active)
CC[C@@H](C)[C@@H](C(=O)N1CCN(C(=O)OC(C)(C)C)CC1)n1cc(CCC(=O)O)nn1 | 2.1%
CC1CCN(c2c(NCc3ccc(C(=O)NCc4ccccc4)cc3)c(=O)c2=O)CC1 | 0.6%
O=C(Nc1ccc(S(=O)(=O)Nc2nccs2)cc1)c1cc(-c2ccncc2)nc2ccccc12 | -7.7%
CCN1C(=O)/C(=C\N2CCN(c3ccccc3)CC2)SC1=S | -0.2%

Compound | inhibition
Fc1ccc(COc2ccc(-c3nnco3)cc2)cc1 | -1.3%
Cc1ccc(C(=O)Nc2cccc3ncccc23)cc1[N+](=O)[O-] | -0.8%
C#CCOCCOCCOCCNc1nc(N2CCN(C(=O)[C@H](CCC(=O)O)n3cc(C(N)CO)nn3)CC2)nc(N2CCN(C(=O)[C@H](CCCCN)n3cc(C(N)[C@H](C)CC)nn3)CC2)n1 (stereo not given in full) | 0.2%
CCOC(=O)C1=C(N)N2C(=O)C(C)SC2=C(C(=O)OCC)C1c1cc(OC)c(OC)c(OC)c1 (stereo not given) | -5%
NNC(=O)c1oc2nc(-c3ccccc3)cc(-c3ccco3)c2c1N | -57.1%
CC(C)Cn1c(CCC(=O)O)ccc1-c1cccs1 | 65.6% (active)
CN1CCN(Cc2c(O)ccc3c2oc(=O)c2ccccc23)CC1 | -1.7%
Cc1nc(C(=O)Nc2ccc(Cl)cc2)sc1C1(C)CC(c2ccccc2)=NO1 (stereo not given) | 1.9%
COC(=O)c1noc(C)c1-c1ccnn1C(=O)c1ccc(Cl)cc1 | 0%
Cc1cccc(N2C(=O)C3C(c4ccccc4)OC4(C(=O)c5ccccc5C4=O)C3C2=O)c1 (stereo not given) | 115% (active)
COC(=O)c1ccccc1N=Nc1c(C)[nH][nH]c1=O | -3.8%
Cc1cc(F)ccc1S(=O)(=O)Nc1ncnc2scc(-c3ccc(F)cc3)c12 | 66.8% (active)
CCN(CC)C(=O)Oc1ccc(Br)cc1C(=O)Nc1ccc(F)c(Cl)c1 | 0.6%
NCCCCCC(=O)N/N=C/c1ccc2nccnc2c1 | 0.4%
N#CC1=C(N)OC2=C(C(=O)CCC2)C1C1CC=CCC1 (stereo not given) | -0.5%
COc1ccc2oc(=O)c(C(=O)O)cc2c1 | 3.3%
O=C1c2ccccc2C(Nc2ccc3c(c2)OCCO3)N1Cc1ccco1 (stereo not given) | 70% (active)
CSC1=NC2(C)CCCCC2C12C=CC(=O)C=C2 (stereo not given) | 2.8%
COc1ccc(CCn2c(=N)c(C(=O)NCc3ccco3)cc3c(=O)n4cccc(C)c4nc32)cc1 | 107% (active)
NC(=O)c1c(NC(=O)CSc2nc(N)cc(=O)[nH]2)sc2c1CCCC2 | 0.4%
Cc1onc(-c2c(Cl)cccc2Cl)c1C(=O)NNC(=O)c1c(-c2c(Cl)cccc2Cl)noc1C | 0.7%
Cc1ccsc1/C=N/NC(=O)Cc1cc(=O)[nH][nH]1 | -1.1%
CCN(CC)CCCN=C(N)N | 2.2%
